Bridge positions count the residues as written; N and C are the ends. Ends that are not written are not given here.
Legend:
[1] = Sedimentation velocity analytical ultracentrifugation; format: physicochemical; settings: for sedimentation coefficient (s20,w), DCDT+ analysis: 20 °C
In short: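 An-50 Ti rotor, double-sector charcoal-epon cells, interference or absorbance optics. 400 μL peptide sample against buffer reference, prepared just before the run, pH set with 1 N HCl. Buffers: 10 mM sodium phosphate (pH 7, 6, 4, 2; NaCl 50, 150, 500 mM) and 20 mM Tris-HCl or HEPES pH 7, ± 50 mM MgCl2/CaCl2. Fitting used c(s) Lamm and g(s*) from 22–26 scans, with modelled monomer/dimer/tetramer S-values.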

[2] = Sedimentation equilibrium analytical ultracentrifugation; format: physicochemical
In short: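 Absorbance optics at 280 nm, 20 °C, An-50 Ti rotor. Samples were 400 μL of the oxidized peptide in 10 mM sodium phosphate, pH set with 1 N HCl: pH 8 (183, 230, 283 μM), pH 7 (165–288 μM), pH 6 (210, 330 μM), pH 4 (236, 288 μM), pH 2 (189, 238, 293 μM). Buffer viscosity, density and partial specific volume were computed for 20 °C.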

[3] = NMR relaxation; format: physicochemical; settings: 90:10 H2O/D2O
[4] = test system: HD5ox; settings: SPR, pH 7.4, 150 mM NaCl; cited from earlier work
[5] = target: the molecule itself; assay: AUC

Molecule: Human defensin 5 (ATCYCRTGRCATRESLSGVCEISGRLYRLCCR; disulfide 10-30, 5-20, 3-31; also: 15N or 13C,15N labelled in NMR samples) [HD5ox]
- effect of Mg(II) and Ca(II) on the sedimentation coefficient ([1]; 50 mM MgCl2 or CaCl2 in 20 mM Tris-HCl or HEPES buffer, pH 7.0): negligible impact
- minimum frictional ratio (f/f0) ([1]; Equation 2, ssphere/s20,w, all buffers): ~ 1.2
- oligomeric form from comparison of experimental and calculated S-values ([1]; aqueous buffer at neutral pH, concentrations ≥30 μM): tetrameric
- sedimentation coefficient (s20,w), DCDT+ analysis ([1]; pH 2.0, 10 mM sodium phosphate buffer, 194 μM): 1.0 S
- sedimentation coefficient (s20,w), DCDT+ analysis ([1]; pH 4.0, 10 mM sodium phosphate buffer, 131 μM): 1.2 S
- sedimentation coefficient (s20,w), DCDT+ analysis ([1]; pH 6.0, 10 mM sodium phosphate buffer, 161 μM): 1.6 S
- sedimentation coefficient (s20,w), DCDT+ analysis ([1]; pH 7.0, 10 mM sodium phosphate buffer): 1.8 S
- effect of NaCl on the sedimentation coefficient ([1]; up to 500 mM NaCl, pH 7, 10 mM sodium phosphate buffer): no effect
- best-fit molecular weight by sedimentation equilibrium ([2]; pH 2.0, 10 mM sodium phosphate buffer, 189-293 μM, 20 °C): 7,079 Da
- oligomeric molecular weight to which the sedimentation equilibrium fit converged ([2]; pH 4.0, 6.0 and 8.0, 10 mM sodium phosphate buffer): tetrameric
- molecular weight estimated from TRACT Tc ([3]; 340 μM 13C,15N-HD5ox, pH 4): ca. 6.8 kDa
- rotational correlation time Tc, [15N,1H]-TRACT method ([3]; 340 μM 13C,15N-HD5ox, pH 4 (TFA)): ca. 4.1 ns
- oligomerization state under the NMR sample conditions ([3]; 340 μM, pH 4, unbuffered): dimer
- HD5ox concentration above which evidence for higher-order oligomers was reported [4]: > 8 µM

B1: Human defensin 5, oxidized form (HD5ox) (peptide, UniProt Q01523 63-94, looked up)
chain: ATCYCRTGRCATRESLSGVCEISGRLYRLCCR
modifications: disulfide 10-30, 5-20, 3-31; also: 15N or 13C,15N labelled in NMR samples
- Kd [5]: < 30 µM
- stoichiometry N [5]: 4
